# The source made the active and inactive calls. No cut-off for these calls is given here.
# Tests used:
# [1] = test system: Human T-cell leukemia virus type I; assay: Antiviral activity against HTLV1 in human PBMC at 5 uM; format: functional, organism-based
# How it was run: (§1)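 Fresh human PBMC cultures were given compound at 100, 25, 5 or 1 µM immediately before exposure to HTLV-1. Infection was read out as Tax/Rex viral mRNA expression by liquid hybridization assay 3 weeks after virus exposure.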
# [2] = test system: Human T-cell leukemia virus type I; assay: Antiviral activity against HTLV1 in human PBMC at 25 uM; format: functional, organism-based; how it was run: as §1
# [3] = test system: Human T-cell leukemia virus type I; assay: Antiviral activity against HTLV1 in human PBMC at 100 uM; format: functional, organism-based; how it was run: as §1
# PBMC = assay: Cytotoxicity against PBMC after 1 week by trypan blue exclusion test; format: cell-based; details: human, 168 h
# How it was run: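 Freshly separated PBMCs were cultured short-term with compound and interleukin 2, without other stimuli. Cell growth and death were assessed on day 7, and cytotoxicity was expressed as CC20.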
# [4] = test system: Human T-cell leukemia virus type I; assay: Antiviral activity against HTLV1 in human PBMC; format: functional; how it was run: as §1
# [5] = test system: Human T-cell leukemia virus type I; assay: Antiviral activity against HTLV1 in human PBMC at 1 uM; format: functional, organism-based; how it was run: as §1
# [6] = test system: Human T-cell leukemia virus type I; assay: Inhibition of HTLV1 reverse transcriptase
# How it was run: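 Cell-free assay of HTLV-1 reverse transcriptase, with compounds activated by incubation with human PBMC crude extract. Reverse transcription was read out by RT-PCR using a 20-cycle amplification program.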
MIC [6] [nM],SMILES,Activity [1],Activity [2],Activity [3],CC20 (PBMC) [µM],GI25 (PBMC) [µM],MPC [4] [µM],Activity [5]
–,CCOP(=O)(CC1CC(n2cc(C)c(=O)[nH]c2=O)ON1C)OCC (stereo not given),Active,Active,Active,> 2048,817,1,Active
> 10000,CCOP(=O)(CC1CC(n2cnc3c(N)ncnc32)ON1C)OCC (racemic),–,–,–,> 2048,121,>100,–
–,CCOP(=O)(CC1CC(n2cc(F)c(=O)[nH]c2=O)ON1C)OCC (stereo not given),Active,Active,Active,> 2048,119,1,Active
4,Cc1cn([C@H]2C[C@H](N=[N+]=[N-])[C@@H](CO)O2)c(=O)[nH]c1=O [ZIDOVUDINE],Active,Active,Active,1153,15,1,Active
8,CCOP(=O)(CC1CC(n2cc(Br)c(=O)[nH]c2=O)ON1C)OCC (racemic),–,–,–,> 2048,215,>100,–

# Source: ChEMBL document CHEMBL1145446, “Phosphonated carbocyclic 2'-oxa-3'-azanucleosides as new antiretroviral agents” (J Med Chem, 2007)
